Measurements published in ChEMBL document CHEMBL3526114, “Histone deacetylase inhibitors increase human arylamine N-acetyltransferase-1 expression in human tumor cells” (Drug Metab Dispos, 2011).

Legend:
[1] = molecular target: T1, NAT1 (arylamine N-acetyltransferase 1) (Homo sapiens, UniProt P18440); assay: Increase in NAT1 enzyme activity in human HeLa cells at 0.5 uM using p-aminobenzoic acid substrate after 24 hrs by HPLC method relative to untreated control; type: ADME, cell-based; details: probe p-aminobenzoic acid, read-out: FC
T1 sequence (P18440 whole entry): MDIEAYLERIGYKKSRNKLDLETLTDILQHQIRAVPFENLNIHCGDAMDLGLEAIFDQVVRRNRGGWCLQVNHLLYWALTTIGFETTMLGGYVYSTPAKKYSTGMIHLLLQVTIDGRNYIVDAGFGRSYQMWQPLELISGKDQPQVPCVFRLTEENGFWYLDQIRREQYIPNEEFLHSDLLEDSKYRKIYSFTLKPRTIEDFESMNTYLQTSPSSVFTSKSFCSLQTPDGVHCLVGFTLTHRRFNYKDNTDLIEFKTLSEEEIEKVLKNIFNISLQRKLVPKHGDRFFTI
In short: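 HeLa cultured in RPMI 1640 with 5% FBS and treated with 0.5 μM TSA or DMSO vehicle for 24 hr at 37°C. Cells washed with PBS and sonicated in 20 mM Tris pH 7.4, 1 mM EDTA, 1 mM DTT. Lysates assayed at once for NAT1 activity by HPLC with p-aminobenzoic acid substrate. Mean ± SEM, n = 3.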

[2] = molecular target: T1, NAT1 (arylamine N-acetyltransferase 1); assay: Increase in NAT1 enzyme activity in 40% confluent human HeLa cells at 0.5 uM using p-aminobenzoic acid substrate after 24 hrs by HPLC method relative to untreated control; type: ADME, cell-based; details: probe p-aminobenzoic acid, read-out: FC
In short: (§1)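 HeLa seeded at 2 × 10⁵, 4 × 10⁵ or 6 × 10⁵ cells/well in 6-well plates (40, 80, 100% confluence at treatment). Treated with 0.5 μM TSA or vehicle for 24 hr. Sonicated lysates in 20 mM Tris pH 7.4, 1 mM EDTA, 1 mM DTT. NAT1 activity measured by HPLC with p-aminobenzoic acid substrate. Mean ± SEM, n = 3; Student's t-test versus vehicle.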

[3] = molecular target: T1, NAT1 (arylamine N-acetyltransferase 1); assay: Increase in NAT1 enzyme activity in 100% confluent human HeLa cells at 0.5 uM using p-aminobenzoic acid substrate after 24 hrs by HPLC method relative to untreated control; type: ADME, cell-based; details: probe p-aminobenzoic acid, read-out: FC; in short: as §1
HeLa [4] = assay: Increase in NATb promoter activity in human HeLa cells at 0.5 uM after 24 hrs by qPCR method; type: ADME, cell-based
In short: (§2)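 After 24 hr with 0.5 μM TSA or vehicle, HeLa NATb-derived NAT1 transcript quantified by qPCR. Cycling: 95°C 10 min, then 40 cycles (NATb) or 30 (β-actin) of 95°C 15 s, 50°C 20 s, 72°C. Single product checked by melt curve and gel. Normalised to β-actin; fold change by ΔΔCT. Mean ± SEM, n = 6; t-test.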

HeLa [5] = assay: Increase in NATa promoter activity in human HeLa cells at 0.5 uM after 24 hrs by qPCR method; type: ADME, cell-based
NAT1 mRNA = assay: Increase in NAT1 mRNA expression in human HeLa cells at 0.5 uM after 24 hrs by qPCR method; type: ADME, cell-based; details: read-out: FC; in short: as §2
NATb promoter of NAT1 [6] = assay: Induction of NATb 3657 bp fragment upstream of exon 4 in human HeLa cells at 0.5 uM after 24 hrs by luciferase reporter gene assay; type: cell-based; details: read-out: FC
In short: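 HeLa seeded at 1.5 × 10⁵ cells/well and left overnight, then transfected (Lipofectamine 2000) with 1 µg of a deletion series of NATb promoter–firefly luciferase constructs (length = bp upstream of exon 4). After 4 hr, 0.5 µM TSA or DMSO for 24 hr; passive lysis buffer; luciferase read-out. Mean ± SEM, n = 3; t-test.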

HeLa [7] = assay: Induction of NATb Sp1 site in human HeLa cells at 0.5 uM after 24 hrs by luciferase reporter gene assay; type: cell-based
NATb promoter of NAT1 [8] = assay: Induction of Sp1 recruitment to NATb promoter in human HeLa cells at 0.5 uM after 24 hrs by luciferase reporter gene assay; type: cell-based; details: read-out: FC
NATb promoter of NAT1 [9] = assay: Induction of Sp1 (GC>TA) mutant recruitment to NATb promoter in human HeLa cells at 0.5 uM after 24 hrs by luciferase reporter gene assay; type: cell-based; details: read-out: FC
HeLa [10] = assay: Induction of Sp1 recruitment to NATb promoter in human HeLa cells nuclear extracts at 0.5 uM after 24 hrs by EMSA method; type: cell-based
In short: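 Nuclear extracts from HeLa treated with 0.5 µM TSA or vehicle. 2 µg extract incubated with 1 × 10⁵ d.p.m. ³²P probe spanning the NATb Sp1 site, 30 min at room temperature, in binding buffer pH 7.9 with poly[d(I-C)]. Competition used 100-fold excess unlabelled wild-type or mutant probe; supershift used 2 µg Sp1 antibody. Run on 5% native PAGE at 4°C; phosphorimaging.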

HeLa [11] = assay: Induction of Sp1 recruitment to NATb promoter in human HeLa cells at 0.5 uM after 6 hrs by ChIP assay
HeLa [12] = assay: Induction of acetylated histone H4 recruitment to NATb promoter in human HeLa cells at 0.5 uM after 6 hrs by ChIP assay
HeLa [13] = assay: Effect on NAT1 mRNA stability in human HeLa cells assessed as slope of mRNA decay curve at 0.5 uM after 24 hrs in presence of transcription inhibitor actinomycin D by qPCR method (reference value: -0.78 +/- 0.09/hr)

fold induction at 24 h, 0.5 µM [1]: 3.2 | fold induction at 24 h, 0.5 µM [2]: 4.1 | fold induction at 24 h, 0.5 µM [3]: < 1.5 | fold induction at 24 h, 0.5 µM (NAT1 mRNA): 25 | fold induction at 24 h, 0.5 µM (NATb promoter of NAT1 [6]): 18 | fold induction at 24 h, 0.5 µM (NATb promoter of NAT1 [8]): 45 | fold induction at 24 h, 0.5 µM (NATb promoter of NAT1 [9]): < 5 | Activity (HeLa [13]): -0.46 h⁻¹
Structure (SMILES): CC(/C=C/C(=O)NO)=C\[C@@H](C)C(=O)c1ccc(N(C)C)cc1 [TRICHOSTATIN]
Activity (HeLa [4]): Toxic | Activity (HeLa [5]): Non-toxic | Activity (HeLa [7]): Toxic | Activity (HeLa [10]): Toxic | Activity (HeLa [11]): Toxic | Activity (HeLa [12]): Toxic
